Experimental data as given in ChEMBL document CHEMBL4024749, “Discovery of 3,5-Diphenyl-4-methyl-1,3-oxazolidin-2-ones as Novel, Potent, and Orally Available Δ-5 Desaturase (D5D) Inhibitors” (J Med Chem, 2017).

Experiments:
[1] = molecular target: Acyl-CoA (8-3)-desaturase (Rattus norvegicus, UniProt Q920R3); experiment: Displacement of [3H]T-3364366 from D5D in rat liver microsomal membrane preincubated for 15 mins followed by radioligand addition measured after 150 mins by TopCount microscintillation counting assay; format: cell membranes
Summary of the method: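 Rat liver microsome fraction (30 μg/well) preincubated 15 min with test compound at room temperature in 10 mM Tris-HCl pH 7.5, 100 mM KCl, 10 mM NaF buffer, 200 μL/well; bound ligand trapped on GF/C filters, washed 5× with ice-cold buffer, counted by scintillation. Nonspecific binding with 10 μM unlabeled T-3364366; IC50 from three-parameter logistic fit.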

[2] = molecular target: Acyl-CoA (8-3)-desaturase (Homo sapiens, UniProt O60427); experiment: Inhibition of D5D in human HepG2 cells assessed as [14C]AA formation from [14C]DGLA preincubated for 30 mins followed by [14C]eicosatrienoic acid addition measured after 3 hrs by TLC analysis; format: cell-based
Summary of the method: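 HepG2 plated at 1 × 10^5 cells/well, cultured overnight in DMEM/10% FBS, PBS-washed, then preincubated 30 min at 37 °C with compound in DMEM with penicillin/streptomycin and 0.3% BSA. 0.1 μCi [14C]eicosatrienoic acid added and cells incubated 3 h at 37 °C; lipids saponified overnight at 55 °C with NaOH, acidified, extracted with chloroform/MeOH, separated by TLC.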

[3] = test system: Liver; experiment: Metabolic stability in mouse liver microsomes; format: ADME, microsome
[4] = test system: Liver; experiment: Metabolic stability in human liver microsomes; format: ADME, microsome
[5] = Drug level in human hepatocytes treated with 5-(4-Fluorophenyl)-3-(3-methoxyphenyl)-1,3-oxazolidin-2-one by LC-MS/MS analysis; format: ADME, cell-based, Hepatocyte
[6] = Drug level in mouse hepatocytes treated with 5-(4-Fluorophenyl)-3-(3-methoxyphenyl)-1,3-oxazolidin-2-one by LC-MS/MS analysis; format: ADME, cell-based, Hepatocyte
[7] = MRT (0 to 8 hrs) in mouse at 1 mg/kg, po administered as cassette dose; format: ADME, organism-based; details: in vivo
[8] = AUC (0 to 8 hrs) in mouse at 1 mg/kg, po administered as cassette dose; format: ADME, organism-based; parameters: time < 8 hr, dose 1 mg/kg, route oral; details: in vivo
[9] = Oral bioavailability in mouse at 0.1 mg/kg, iv or 1 mg/kg administered as cassette dose up to 8 hrs; format: ADME, organism-based; details: in vivo
[10] = test system: Mus musculus; experiment: In vivo inhibition of D5D in C57BL/6J mouse liver assessed as decrease in AA/DGLA ratio by measuring inhibition index at 3 mg/kg, qd administered via oral gavage for 4 days by HPLC analysis relative to control; details: 96 h
[11] = AUC (0 to 8 hrs) in mouse at 0.1 mg/kg, iv or 1 mg/kg, po; format: ADME, organism-based; details: in vivo
[12] = molecular target: CYP2C9 (Homo sapiens, UniProt P11712); experiment: Inhibition of CYP2C9 (unknown origin) at 10 uM
[13] = MRT (0 to 8 hrs) in mouse at 0.1 mg/kg, iv or 1 mg/kg, po measured; format: ADME, organism-based; details: in vivo
[14] = test system: Mus musculus; experiment: In vivo inhibition of D5D in C57BL/6J mouse liver assessed as decrease in AA/DGLA ratio by measuring inhibition index at 3 mg/kg, qd administered via oral gavage for 4 days by HPLC analysis relative to control; format: functional; details: 96 h
Summary of the method: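 Male C57BL/6J mice, 7–9 weeks old, on normal chow, individually caged; 3 mg/kg suspension in 0.5% methylcellulose by gavage each morning at 10 mL/kg for 4 days. Liver taken next morning; phospholipid fraction from about 40 mg tissue labeled, AA and DGLA measured by HPLC; AA/DGLA decrease versus vehicle group taken as 100%.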

Acyl-CoA (8-3)-desaturase (Homo sapiens, UniProt O60427), sequence (O60427 whole entry): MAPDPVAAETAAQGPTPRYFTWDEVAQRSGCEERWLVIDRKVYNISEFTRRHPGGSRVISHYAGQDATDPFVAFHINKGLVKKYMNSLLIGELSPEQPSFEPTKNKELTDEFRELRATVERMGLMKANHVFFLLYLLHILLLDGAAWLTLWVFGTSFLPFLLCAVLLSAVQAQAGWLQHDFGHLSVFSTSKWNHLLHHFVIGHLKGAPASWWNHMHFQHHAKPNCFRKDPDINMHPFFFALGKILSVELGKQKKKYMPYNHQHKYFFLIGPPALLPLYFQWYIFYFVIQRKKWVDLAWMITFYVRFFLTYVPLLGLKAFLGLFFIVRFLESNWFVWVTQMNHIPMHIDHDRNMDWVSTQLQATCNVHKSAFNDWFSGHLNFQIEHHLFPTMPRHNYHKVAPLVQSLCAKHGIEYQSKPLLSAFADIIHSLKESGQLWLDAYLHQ
Acyl-CoA (8-3)-desaturase (Rattus norvegicus, UniProt Q920R3), sequence (Q920R3 whole entry): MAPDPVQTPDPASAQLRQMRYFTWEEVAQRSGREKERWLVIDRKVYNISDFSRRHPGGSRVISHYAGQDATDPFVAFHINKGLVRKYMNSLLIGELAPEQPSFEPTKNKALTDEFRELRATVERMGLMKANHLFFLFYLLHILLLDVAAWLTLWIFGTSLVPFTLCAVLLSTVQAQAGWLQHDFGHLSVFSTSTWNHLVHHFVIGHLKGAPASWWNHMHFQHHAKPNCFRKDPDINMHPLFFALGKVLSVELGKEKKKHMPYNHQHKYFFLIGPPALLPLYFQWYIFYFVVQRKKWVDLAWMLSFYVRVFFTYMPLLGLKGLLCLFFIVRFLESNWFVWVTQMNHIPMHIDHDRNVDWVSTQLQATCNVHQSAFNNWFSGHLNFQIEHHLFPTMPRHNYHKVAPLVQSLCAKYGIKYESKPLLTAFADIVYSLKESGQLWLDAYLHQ
CYP2C9, sequence (P11712 whole entry): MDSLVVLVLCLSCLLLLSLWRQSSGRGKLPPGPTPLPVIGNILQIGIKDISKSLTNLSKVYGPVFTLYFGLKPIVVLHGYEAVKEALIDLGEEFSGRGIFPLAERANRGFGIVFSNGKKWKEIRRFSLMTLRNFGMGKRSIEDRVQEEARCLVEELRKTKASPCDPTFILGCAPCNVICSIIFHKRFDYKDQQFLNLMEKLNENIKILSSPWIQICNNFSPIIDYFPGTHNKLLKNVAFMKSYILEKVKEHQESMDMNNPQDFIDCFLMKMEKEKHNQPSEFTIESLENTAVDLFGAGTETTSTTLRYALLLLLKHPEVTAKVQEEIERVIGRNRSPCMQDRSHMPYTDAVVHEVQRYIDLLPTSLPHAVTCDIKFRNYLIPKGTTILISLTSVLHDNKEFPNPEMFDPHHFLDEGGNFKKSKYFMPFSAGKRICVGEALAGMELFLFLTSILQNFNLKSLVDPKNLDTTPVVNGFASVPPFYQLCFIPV

SMILES	IC50 [1]	IC50 [2]	also measured
COc1ccc(OC)c(N2CC(c3ccc(F)cc3)OC2=O)c1 (racemic)	13 nM	18 nM	–
C[C@H]1[C@H](c2ccc(F)cc2)OC(=O)N1c1cccc(C#N)c1 (racemic)	13 nM	8.9 nM	–
N#Cc1cccc(N2CC(c3ccc(F)cc3)OC2=O)c1 (racemic)	78 nM	170 nM	Stability [3]: 94 µL/min/mg
COc1ccc(OC)c(N2CCN(C(=O)c3ccc(Cl)cc3)C(C)C2=O)c1 (racemic)	360 nM	–	–
C[C@@H]1[C@H](c2ccc(F)cc2)OC(=O)N1c1cccc(C#N)c1 (racemic)	410 nM	–	Stability [4]: 21 µL/min/mg; Stability [3]: 7 µL/min/mg
O=C1OC(c2ccc(F)cc2)CN1c1cccc(O)c1 (centres undefined)	–	–	Drug metabolism [5]: Metabolite_Detected
C[C@@H]1[C@@H](c2ccc(F)cc2)OC(=O)N1c1cccc(C#N)c1	5800 nM	–	–
N#Cc1cccc(N2C[C@H](c3ccc(F)cc3)OC2=O)c1	49 nM	60 nM	Stability [4]: 4 µL/min/mg; Stability [3]: 50 µL/min/mg
COc1ccc(CN(C)C(=O)c2ccc3c(c2)OCO3)c(OC)c1	310 nM	–	–
Cn1c(=O)n(Cc2cc(O)c(Cl)cc2Cl)c2ccccc21	39 nM	–	–
CCn1cc(C(=O)N(C)C(C)c2ccc(F)cc2)c2ccccc21 (racemic)	47 nM	–	–
CC1(C)C(c2ccc(F)cc2)OC(=O)N1c1cccc(C#N)c1 (racemic)	450 nM	–	–
O=C1OC(c2ccc(F)cc2)CN1c1cccc(OS(=O)(=O)O)c1 (centres undefined)	–	–	Drug metabolism [6]: Metabolite_Detected; Drug metabolism [5]: Metabolite_Detected
O=C1OC(c2ccc(F)cc2)CN1c1ccccc1 (racemic)	150 nM	190 nM	Stability [4]: 45 µL/min/mg
O=C1OC(c2ccc(F)cc2)CN1c1cccc(O[C@@H]2O[C@H](CO)[C@@H](O)[C@H](O)[C@H]2O)c1 (some centres undefined)	–	–	Drug metabolism [6]: Metabolite_Detected; Drug metabolism [5]: Metabolite_Detected
C[C@H]1[C@H](c2ccc(F)cc2)OC(=O)N1c1cc(F)cc(C#N)c1 (racemic)	4 nM	3.7 nM	MRT last [7]: 3.8 h; AUC(0-t) at 8 h [8]: 1200 ng·h/mL; bioavailability [9]: 61%; inhibition in vivo at 3 mg/kg [10]: 63%
O=C1OC(c2ccc(F)cc2)CN1c1cccc(F)c1 (racemic)	51 nM	170 nM	Stability [4]: 81 µL/min/mg
N#Cc1cccc(N2C[C@@H](c3ccc(F)cc3)OC2=O)c1	> 10000 nM	–	–
C[C@H]1[C@H](c2ccc(F)cc2)OC(=O)N1c1cc(Cl)cc(C#N)c1	< 1 nM	0.52 nM	AUC(0-t) [11]: 974 ng·h/mL; inhibition at 10 µM [12]: 44.2%; MRT last [13]: 4.2 h; bioavailability [9]: 74.4%; inhibition in vivo at 3 mg/kg [14]: 71%
O=C1OC(c2ccc(F)cc2)CN1c1cccc(Cl)c1 (racemic)	23 nM	55 nM	Stability [4]: 72 µL/min/mg
C[C@H]1[C@H](c2ccc(F)cc2)OC(=O)N1c1cccc(C#N)c1	5.3 nM	8.7 nM	MRT last [7]: 3.4 h; AUC(0-t) at 8 h [8]: 2080 ng·h/mL; Stability [3]: 24 µL/min/mg; bioavailability [9]: 87.2%; inhibition in vivo at 3 mg/kg [10]: 42%
O=C1OC(c2ccccc2)CN1Cc1cc(O)c(Cl)cc1Cl (racemic)	12 nM	1100 nM	–
O=C1OC(c2ccc(F)cc2)CN1Cc1ccc(Cl)cc1Cl (racemic)	79 nM	150 nM	–
